Read-outs that look alike come from different tables or passages of the source.
Tests used:
[1] = test system: HTB-140 cells; assay: Apoptosis, Annexin V-FITC/7-AAD flow cytometry, HTB-140; format: cell-based, human
In short: (§1)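 Human HTB-140, A549, HeLa, SW620 or HaCaT cells were grown in DMEM with 2% FBS at 1 × 10^4 cells per well and preincubated 72 h with test compound. Camptothecin, 4 µM for 4 h, served as the positive control. Cells were dual-stained with Annexin V-FITC and 7-AAD, and 10,000 cells were analysed by flow cytometry. Annexin+/7-AAD− cells counted as early apoptotic; Annexin+/7-AAD+ as late apoptotic or necrotic.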

[2] = test system: HTB-140 (human melanoma) cells; assay: MTT cytotoxicity assay, HTB-140; format: cell-based; settings: for IC50: 72 h, read-out: IC50 HTB-140; for SI HTB-140 (Selectivity Index): SI = IC50 for normal cell line (HaCaT)/IC50 cancer cell line
In short: (§2)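 Cells were seeded in 96-well plates at 1 × 10^4 per well in DMEM with 2% FBS and exposed 72 h to a range of test-compound concentrations. MTT (0.5 mg/mL) was added for 4 h, and formazan was dissolved in 0.04 M HCl/isopropanol. A570 was read relative to untreated control. […] SI = IC50 in HaCaT keratinocytes / IC50 in the cancer line. Mean SD.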

[3] = test system: HaCaT cells; assay: LDH release assay, HaCaT; format: cell-based, human; settings: 25 µM, 72 h
[4] = test system: A549 (human lung adenocarcinoma) cells; assay: MTT cytotoxicity assay, A549; format: cell-based; settings: for IC50: read-out: IC50 A549; for SI A549 (Selectivity Index): SI = IC50 for normal cell line (HaCaT)/IC50 cancer cell line
In short: as §2

[5] = test system: HeLa (human cervical cancer) cells; assay: MTT cytotoxicity assay, HeLa; format: cell-based; settings: for IC50: 72 h, read-out: IC50 HeLa; for SI HeLa (Selectivity Index): SI = IC50 for normal cell line (HaCaT)/IC50 cancer cell line
In short: as §2

[6] = test system: HaCaT (immortalized human keratinocytes); assay: MTT cytotoxicity assay, HaCaT normal cells; format: cell-based; settings: 72 h, read-out: IC50 HaCaT (normal cells)
[7] = test system: A549 cells; assay: Apoptosis, Annexin V-FITC/7-AAD flow cytometry, A549; format: cell-based, human; settings: for cells in late apoptosis or necrosis: A549, IC50 concentration, 72 h
In short: as §1

[8] = test system: HTB-140 cells; assay: LDH release assay, HTB-140; format: cell-based, human; settings: 25 µM, 72 h
[9] = test system: interleukin-6 (IL-6) release, A549 cells; assay: IL-6 level by ELISA, A549; format: cell-based, human; settings: A549, IC50 dose, 72 h
In short: (§3)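 Cells were seeded at 1 × 10^4 per well in DMEM with 2% FBS and exposed to test compound for 72 h. IL-6 in the culture supernatant was measured with a commercial ELISA kit and compared with untreated control. Data are mean ± SD from three independent experiments, each run in triplicate, compared by Student's t-test.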

[10] = test system: SW620 (human colorectal cancer) cells; assay: MTT cytotoxicity assay, SW620; format: cell-based; settings: for SI SW620 (Selectivity Index): SI = IC50 for normal cell line (HaCaT)/IC50 cancer cell line
In short: as §2

[11] = test system: interleukin-6 (IL-6) release, HTB-140 cells; assay: IL-6 level by ELISA, HTB-140; format: cell-based, human; settings: HTB-140, IC50 dose, 72 h
In short: as §3

[12] = test system: interleukin-6 (IL-6) release, SW620 cells; assay: IL-6 level by ELISA, SW620; format: cell-based, human; settings: SW620, IC50 dose, 72 h
In short: as §3

[13] = test system: SW620 cells; assay: Apoptosis, Annexin V-FITC/7-AAD flow cytometry, SW620; format: cell-based, human; settings: SW620, 4 µM, 4 h
In short: as §1

[14] = test system: HaCaT cells; assay: Apoptosis, Annexin V-FITC/7-AAD flow cytometry, HaCaT; format: cell-based, human; settings: 4 µM, 4 h
In short: as §1

[15] = test system: HeLa cells; assay: Apoptosis, Annexin V-FITC/7-AAD flow cytometry, HeLa; format: cell-based, human; settings: 4 µM, 4 h
In short: as §1

[16] = test system: interleukin-6 (IL-6) release, HeLa cells; assay: IL-6 level by ELISA, HeLa; format: cell-based, human; settings: IC50 dose, 72 h
In short: as §3

[17] = HTB-140, IC50 concentration, 72 h
[18] = Homo sapiens, SW-620, 72 h, read-out: IC50 SW620, MTT, 72 h, mean SD
[19] = read-out: IC50 SW620, MTT, 72 h, mean SD

Row | SMILES | IC50 ([2]; Homo sapiens) [µM] | SI HTB-140 (Selectivity Index) [2] | IC50 ([4]; Homo sapiens, A549, 72 h) [µM] | SI A549 (Selectivity Index) [4] | IC50 ([5]; Homo sapiens, HeLa) [µM] | SI HeLa (Selectivity Index) [5] | IC50 ([6]; Homo sapiens, HaCaT) [µM] | IC50 [10, 18] [µM] | SI SW620 (Selectivity Index) [10] | further results
1 | CCc1cc(=O)c2c(O)c3ccoc3c(OC)c2o1 [Compound 2, 7-ethyl-4-hydroxy-9-methoxy-5H-furo[3,2-g][1]benzopyran-5-one] | 29.4 ± 3.4 | 1.58 | 36.5 ± 6.5 | 1.27 | 29.2 ± 3.9 | 1.59 | 46.5 ± 8.5 | 17.4 ± 3.5 | 2.67 | cells in early apoptosis [1, 17]: 19.5%; cells in late apoptosis or necrosis [1, 17]: 20.8%; LDH release [3]: 13.5%; cells in late apoptosis or necrosis [7]: 63.2%; LDH release [8]: 30.4%; IL-6 release effect vs control [9]: 38%
2 | CCc1cc(=O)c2c(OCC(O)CN3CCOCC3)c3ccoc3c(OC)c2o1 (stereo not shown) [Compound 9, 7-ethyl-9-methoxy-4-[2-hydroxy-3-(morpholin-4-yl)propoxy]-5H-furo[3,2-g][1] benzopyran-5-one] | 23.4 ± 2.6 | 2.29 | 37.6 ± 7.3 | 1.43 | 29.5 ± 4.6 | 1.82 | 53.6 ± 7.3 | 21.9 ± 4.3 | 2.45 | –
3 | CCc1cc(=O)c2c(OCC(O)CN3CCC(C)CC3)c3ccoc3c(OC)c2o1 (stereo not shown) [Compound 5, 7-ethyl-9-methoxy-4-[2-hydroxy-3-(4-methylpiperidin-1-yl)propoxy]-5H-furo[3,2-g][1]benzopyran-5-one] | 29.4 ± 4.9 | 1.49 | 43.8 ± 8.3 | 1.00 | 32.6 ± 3.7 | 1.34 | 43.8 ± 8.3 | 26.3 ± 3.3 | 1.67 | –
4 | CCc1cc(=O)c2c(OCC(O)CN3CCCCC3)c3ccoc3c(OC)c2o1 (stereo not shown) [Compound 7, 7-ethyl-9-methoxy-4-[2-hydroxy-3-(piperidin-1-yl)propoxy]-5H-furo[3,2-g][1] benzopyran-5-one] | 32.5 ± 4.1 | 1.60 | 35.2 ± 6.3 | 1.47 | 32.3 ± 3.8 | 1.61 | 51.9 ± 6.3 | 28.6 ± 5.5 | 1.81 | –
5 | COc1cccc2c1C(=O)c1c(O)c3c(c(O)c1C2=O)C[C@@](O)(C(=O)CO)C[C@@H]3O[C@H]1C[C@H](N)[C@H](O)[C@H](C)O1 [Ref 2, doxorubicin, reference compound] | 0.5 ± 0.21 | – | 0.9 ± 0.19 | – | 0.6 ± 0.14 | – | – | 0.7 ± 0.16 | – | –
6 | CCc1cc(=O)c2c(O)c3ccoc3c(O)c2o1 [Compound 1, 7-ethyl-4,9-dihydroxy-5 H-furo[3,2-g][1]benzopyran-5-one] | 30.4 ± 8.7 | 1.64 | 39.8 ± 7.9 | 1.25 | 41.5 ± 4.6 | 1.20 | 49.8 ± 7.9 | 21.1 ± 4.4 | 2.36 | –
7 | N.N.[Cl][Pt][Cl] [Ref 1, cisplatin, reference compound] | – | – | – | – | – | – | – | – | – | IC50 ([2]; MTT, mean SD): 1.4 ± 0.69 µM; IC50 ([4]; MTT, 72 h, mean SD): 2.7 ± 1.1 µM; IC50 ([5]; MTT, mean SD): 1.8 ± 0.74 µM; IC50 ([6]; MTT, mean SD): 2.8 ± 1.1 µM; IC50 [10, 19]: 1.9 ± 0.9 µM
8 | CCc1cc(=O)c2c(OCC(O)CNC(C)C)c3ccoc3c(OC)c2o1 (stereo not shown) [Compound 4, 7-ethyl-9-methoxy-4-{2-hydroxy-3-[(propan-2-yl)amino]propoxy}-5H-furo[3,2-g][1]benzopyran-5-one] | 18.2 ± 3.6 | 2.32 | 32.3 ± 7.9 | 1.31 | 27.4 ± 6.5 | 1.54 | 42.3 ± 7.9 | 11.4 to 11.5 | 3.68 | cells in late apoptosis or necrosis [7]: 55.6%; reduction of IL-6 release vs control [11]: strongest effect; reduction of IL-6 secretion vs control [12]: around 50%; IC50 [10, 19]: 11.5 ± 6.6 µM
9 | CC[C@@]1(O)C(=O)OCc2c1cc1n(c2=O)Cc2cc3ccccc3nc2-1 [camptothecin] | – | – | – | – | – | – | – | – | – | apoptosis induction (positive control) [13]: induced apoptosis; apoptosis induction (positive control) ([1]; HTB-140, 4 µM, 4 h): induced apoptosis; apoptosis induction (positive control) [14]: induced apoptosis; apoptosis induction (positive control) [15]: induced apoptosis; apoptosis induction (positive control) ([7]; A549, 4 µM, 4 h): induced apoptosis
10 | CCc1cc(=O)c2c(OCC(O)CNC(C)(C)C)c3ccoc3c(OC)c2o1 (stereo not shown) [Compound 8, 7-ethyl-9-methoxy-4-[3-(tert-butylamino)-2-hydroxypropoxy]-5H-furo[3,2-g][1] benzopyran-5-one] | 31.3 ± 2.6 | 1.47 | 38.4 ± 7.3 | 1.20 | 33.4 ± 4.6 | 1.38 | 46.1 ± 7.3 | 26.3 ± 4.3 | 1.75 | –
11 | CCc1cc(=O)c2c(OCC(O)CN(CC)CC)c3ccoc3c(OC)c2o1 (stereo not shown) [Compound 3, 7-ethyl-9-methoxy-4-[3-(diethylamino)-2-hydroxypropoxy]-5H-furo[3,2-g][1] benzopyran-5-one] | 30.1 ± 4.7 | 1.44 | 33.6 ± 4.1 | 1.29 | 34.2 ± 4.9 | 1.27 | 43.3 ± 9.1 | 12.7 ± 5.1 | 3.41 | inhibition of IL-6 release vs control [16]: 48%
